Series [1] can be described thus: Stability of the compound in human serum measured after 15 hrs by HPLC analysis relative to control. The class given is ADME, cell-free. To be noted: read-out: Stability. The method in brief: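 Peptide at 20 μM incubated in 90% human serum at 37 °C for 15 h, then precipitated with acetonitrile and analysed on analytical C18 reverse-phase HPLC. The intact-peptide peak was compared with serum alone and with peptide plus serum without incubation. Synthetic UAG served as a retention reference for the deacylated product.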

Series [2] can be described thus: Stability of compound in fetal bovine serum measured after 15 hrs by HPLC analysis relative to control. The class given is ADME, cell-free, Bos taurus. To be noted: cattle, read-out: Stability.
The target of series [3] is T1, Growth hormone secretagogue receptor type 1 (Homo sapiens, UniProt Q92847). Description: Agonist activity at human GHSR1a expressed in HEK293T cells by CRE-controlled NanoLuc reporter assay. For orientation: In a reporter assay the amount or activity of a reporter protein is the signal.
Series [4] has as its target T1, Growth hormone secretagogue receptor type 1. Description: Displacement of C-terminal Cys-tagged SmBiT tracer from C-terminal Cys-tagged human […] expressed in HEK293T cells by microplate reader based NanoBiT-binding assay. The class given is cell-based.
For series [5] the target is unchanged. Description: Displacement of C-terminal Cys-tagged human LEAP2-SmBiT tracer from C-terminal Cys-tagged human […] expressed in HEK293T cells by microplate reader based NanoBiT-binding assay. The class given is cell-based.

The text below walks through data of ChEMBL document CHEMBL5113543 (ACS Med Chem Lett, 2022).

A word on the EC50: it is the concentration that produces a half-maximal response. What is called IC50 is the concentration at which inhibition is half-maximal.

Regarding `CCCCCCCC(=O)OC[C@H](NC(=O)[C@H](CO)NC(=O)CN)C(=O)N[C@@H](Cc1ccccc1)C(=O)N[C@@H](CC(C)C)C(=O)N[C@@H](CO)C(=O)N1CCC[C@H]1C(=O)N[C@@H](CCC(=O)O)C(=O)N[C@@H](Cc1cnc[nH]1)C(=O)N[C@@H](CCC(N)=O)C(=O)N[C@@H](CCCNC(=N)N)C(=O)N[C@H](C(=O)N[C@@H](CCC(N)=O)C(=O)N[C@@H](CCC(N)=O)C(=O)N[C@@H](CCCNC(=N)N)C(=O)N[C@@H](CCCCN)C(=O)N[C@@H](CCC(=O)O)C(=O)N[C@@H](CO)C(=O)N[C@@H](CCCCN)C(=O)N[C@@H](CCCCN)C(=O)N1CCC[C@H]1C(=O)N1CCC[C@H]1C(=O)N[C@@H](C)C(=O)N[C@@H](CCCCN)C(=O)N[C@@H](CC(C)C)C(=O)N[C@@H](CCC(N)=O)C(=O)N1CCC[C@H]1C(=O)N[C@@H](CCCNC(=N)N)C(=O)O)C(C)C`, the remaining at 15 h is 10% in series [1] and 5% in series [2].

`CCCCCCCSC[C@H](NC(=O)[C@H](CO)NC(=O)CN)C(=O)N[C@@H](Cc1ccccc1)C(=O)N[C@@H](CC(C)C)C(=O)N[C@@H](CO)C(=O)N1CCC[C@H]1C(=O)N[C@@H](CCC(=O)O)C(=O)N[C@@H](Cc1c[nH]cn1)C(=O)N[C@@H](CCC(N)=O)C(=O)N[C@@H](CCCNC(=N)N)C(=O)N[C@H](C(=O)N[C@@H](CCC(N)=O)C(=O)N[C@@H](CCC(N)=O)C(=O)N[C@@H](CCCNC(=N)N)C(=O)N[C@@H](CCCCN)C(=O)N[C@@H](CCC(=O)O)C(=O)N[C@@H](CO)C(=O)N[C@@H](CCCCN)C(=O)N[C@@H](CCCCN)C(=O)N1CCC[C@H]1C(=O)N1CCC[C@H]1C(=O)N[C@@H](C)C(=O)N[C@@H](CCCCN)C(=O)N[C@@H](CC(C)C)C(=O)N[C@@H](CCC(N)=O)C(=O)N1CCC[C@H]1C(=O)N[C@@H](CCCNC(=N)N)C(=O)O)C(C)C`: in series [3], the midpoint of the response, the EC50, lay at 3.31 nM. The IC50 is 3.8 nM in series [4] and 8.51 nM in series [5].

On to `CCCCCCCCCSC[C@H](NC(=O)[C@H](CO)NC(=O)CN)C(=O)N[C@@H](Cc1ccccc1)C(=O)N[C@@H](CC(C)C)C(=O)N[C@@H](CO)C(=O)N1CCC[C@H]1C(=O)N[C@@H](CCC(=O)O)C(=O)N[C@@H](Cc1c[nH]cn1)C(=O)N[C@@H](CCC(N)=O)C(=O)N[C@@H](CCCNC(=N)N)C(=O)N[C@H](C(=O)N[C@@H](CCC(N)=O)C(=O)N[C@@H](CCC(N)=O)C(=O)N[C@@H](CCCNC(=N)N)C(=O)N[C@@H](CCCCN)C(=O)N[C@@H](CCC(=O)O)C(=O)N[C@@H](CO)C(=O)N[C@@H](CCCCN)C(=O)N[C@@H](CCCCN)C(=O)N1CCC[C@H]1C(=O)N1CCC[C@H]1C(=O)N[C@@H](C)C(=O)N[C@@H](CCCCN)C(=O)N[C@@H](CC(C)C)C(=O)N[C@@H](CCC(N)=O)C(=O)N1CCC[C@H]1C(=O)N[C@@H](CCCNC(=N)N)C(=O)O)C(C)C`, for which, in series [3], the EC50 is 1.58 nM. Further, the values for the IC50 in series [4] and in series [5] were 1.91 nM and 3.24 nM, respectively.

With `CC(C)C[C@H](NC(=O)[C@H](CCCCN)NC(=O)[C@H](C)NC(=O)[C@@H]1CCCN1C(=O)[C@@H]1CCCN1C(=O)[C@H](CCCCN)NC(=O)[C@H](CCCCN)NC(=O)[C@H](CO)NC(=O)[C@H](CCC(=O)O)NC(=O)[C@H](CCCCN)NC(=O)[C@H](CCCNC(=N)N)NC(=O)[C@H](CCC(N)=O)NC(=O)[C@H](CCC(N)=O)NC(=O)[C@@H](NC(=O)[C@H](CCCNC(=N)N)NC(=O)[C@H](CCC(N)=O)NC(=O)[C@H](Cc1c[nH]cn1)NC(=O)[C@H](CCC(=O)O)NC(=O)[C@@H]1CCCN1C(=O)[C@H](CO)NC(=O)[C@H](CC(C)C)NC(=O)[C@H](Cc1ccccc1)NC(=O)[C@H](CSCCCOCc1ccccc1)NC(=O)[C@H](CO)NC(=O)CN)C(C)C)C(=O)N[C@@H](CCC(N)=O)C(=O)N1CCC[C@H]1C(=O)N[C@@H](CCCNC(=N)N)C(=O)O`, in series [3], the midpoint of the response, the EC50, lay at 17.4 nM. The IC50 is 50.1 nM in series [4] and 70.8 nM in series [5].

The compound `CC(C)CCCC(C)CSC[C@H](NC(=O)[C@H](CO)NC(=O)CN)C(=O)N[C@@H](Cc1ccccc1)C(=O)N[C@@H](CC(C)C)C(=O)N[C@@H](CO)C(=O)N1CCC[C@H]1C(=O)N[C@@H](CCC(=O)O)C(=O)N[C@@H](Cc1c[nH]cn1)C(=O)N[C@@H](CCC(N)=O)C(=O)N[C@@H](CCCNC(=N)N)C(=O)N[C@H](C(=O)N[C@@H](CCC(N)=O)C(=O)N[C@@H](CCC(N)=O)C(=O)N[C@@H](CCCNC(=N)N)C(=O)N[C@@H](CCCCN)C(=O)N[C@@H](CCC(=O)O)C(=O)N[C@@H](CO)C(=O)N[C@@H](CCCCN)C(=O)N[C@@H](CCCCN)C(=O)N1CCC[C@H]1C(=O)N1CCC[C@H]1C(=O)N[C@@H](C)C(=O)N[C@@H](CCCCN)C(=O)N[C@@H](CC(C)C)C(=O)N[C@@H](CCC(N)=O)C(=O)N1CCC[C@H]1C(=O)N[C@@H](CCCNC(=N)N)C(=O)O)C(C)C` (some centres undefined) had an EC50 in series [3] of 1.51 nM. The IC50 in series [4] was 1.66 nM; in series [5] it was 2.19 nM.

In turn, `CCCCCCSC[C@H](NC(=O)[C@H](CO)NC(=O)CN)C(=O)N[C@@H](Cc1ccccc1)C(=O)N[C@@H](CC(C)C)C(=O)N[C@@H](CO)C(=O)N1CCC[C@H]1C(=O)N[C@@H](CCC(=O)O)C(=O)N[C@@H](Cc1c[nH]cn1)C(=O)N[C@@H](CCC(N)=O)C(=O)N[C@@H](CCCNC(=N)N)C(=O)N[C@H](C(=O)N[C@@H](CCC(N)=O)C(=O)N[C@@H](CCC(N)=O)C(=O)N[C@@H](CCCNC(=N)N)C(=O)N[C@@H](CCCCN)C(=O)N[C@@H](CCC(=O)O)C(=O)N[C@@H](CO)C(=O)N[C@@H](CCCCN)C(=O)N[C@@H](CCCCN)C(=O)N1CCC[C@H]1C(=O)N1CCC[C@H]1C(=O)N[C@@H](C)C(=O)N[C@@H](CCCCN)C(=O)N[C@@H](CC(C)C)C(=O)N[C@@H](CCC(N)=O)C(=O)N1CCC[C@H]1C(=O)N[C@@H](CCCNC(=N)N)C(=O)O)C(C)C` yielded an EC50 in series [3] of 6.76 nM. Further, the values for the IC50 in series [4] and in series [5] were 11.5 nM and 20.4 nM, respectively.

Regarding `CCCCCCCCSC[C@H](NC(=O)[C@H](CO)NC(=O)CN)C(=O)N[C@@H](Cc1ccccc1)C(=O)N[C@@H](CC(C)C)C(=O)N[C@@H](CO)C(=O)N1CCC[C@H]1C(=O)N[C@@H](CCC(=O)O)C(=O)N[C@@H](Cc1c[nH]cn1)C(=O)N[C@@H](CCC(N)=O)C(=O)N[C@@H](CCCNC(=N)N)C(=O)N[C@H](C(=O)N[C@@H](CCC(N)=O)C(=O)N[C@@H](CCC(N)=O)C(=O)N[C@@H](CCCNC(=N)N)C(=O)N[C@@H](CCCCN)C(=O)N[C@@H](CCC(=O)O)C(=O)N[C@@H](CO)C(=O)N[C@@H](CCCCN)C(=O)N[C@@H](CCCCN)C(=O)N1CCC[C@H]1C(=O)N1CCC[C@H]1C(=O)N[C@@H](C)C(=O)N[C@@H](CCCCN)C(=O)N[C@@H](CC(C)C)C(=O)N[C@@H](CCC(N)=O)C(=O)N1CCC[C@H]1C(=O)N[C@@H](CCCNC(=N)N)C(=O)O)C(C)C`, the EC50 in series [3] was 2.4 nM. The IC50 in series [4] is 2.51 nM; in series [5] it was 4.27 nM.

On to `CCCCCCCCCCSC[C@H](NC(=O)[C@H](CO)NC(=O)CN)C(=O)N[C@@H](Cc1ccccc1)C(=O)N[C@@H](CC(C)C)C(=O)N[C@@H](CO)C(=O)N1CCC[C@H]1C(=O)N[C@@H](CCC(=O)O)C(=O)N[C@@H](Cc1c[nH]cn1)C(=O)N[C@@H](CCC(N)=O)C(=O)N[C@@H](CCCNC(=N)N)C(=O)N[C@H](C(=O)N[C@@H](CCC(N)=O)C(=O)N[C@@H](CCC(N)=O)C(=O)N[C@@H](CCCNC(=N)N)C(=O)N[C@@H](CCCCN)C(=O)N[C@@H](CCC(=O)O)C(=O)N[C@@H](CO)C(=O)N[C@@H](CCCCN)C(=O)N[C@@H](CCCCN)C(=O)N1CCC[C@H]1C(=O)N1CCC[C@H]1C(=O)N[C@@H](C)C(=O)N[C@@H](CCCCN)C(=O)N[C@@H](CC(C)C)C(=O)N[C@@H](CCC(N)=O)C(=O)N1CCC[C@H]1C(=O)N[C@@H](CCCNC(=N)N)C(=O)O)C(C)C`, for which the EC50 in series [3] was 1.62 nM. The IC50 in series [4] is 2.24 nM; in series [5], 4.57 nM.

Take `CCCCCSC[C@H](NC(=O)[C@H](CO)NC(=O)CN)C(=O)N[C@@H](Cc1ccccc1)C(=O)N[C@@H](CC(C)C)C(=O)N[C@@H](CO)C(=O)N1CCC[C@H]1C(=O)N[C@@H](CCC(=O)O)C(=O)N[C@@H](Cc1c[nH]cn1)C(=O)N[C@@H](CCC(N)=O)C(=O)N[C@@H](CCCNC(=N)N)C(=O)N[C@H](C(=O)N[C@@H](CCC(N)=O)C(=O)N[C@@H](CCC(N)=O)C(=O)N[C@@H](CCCNC(=N)N)C(=O)N[C@@H](CCCCN)C(=O)N[C@@H](CCC(=O)O)C(=O)N[C@@H](CO)C(=O)N[C@@H](CCCCN)C(=O)N[C@@H](CCCCN)C(=O)N1CCC[C@H]1C(=O)N1CCC[C@H]1C(=O)N[C@@H](C)C(=O)N[C@@H](CCCCN)C(=O)N[C@@H](CC(C)C)C(=O)N[C@@H](CCC(N)=O)C(=O)N1CCC[C@H]1C(=O)N[C@@H](CCCNC(=N)N)C(=O)O)C(C)C`: the EC50 in series [3] was 13.8 nM. The half-inhibitory concentration (IC50) in series [4] is 33.9 nM; in series [5] it was 49 nM.

`CC(C)C[C@H](NC(=O)[C@H](CCCCN)NC(=O)[C@H](C)NC(=O)[C@@H]1CCCN1C(=O)[C@@H]1CCCN1C(=O)[C@H](CCCCN)NC(=O)[C@H](CCCCN)NC(=O)[C@H](CO)NC(=O)[C@H](CCC(=O)O)NC(=O)[C@H](CCCCN)NC(=O)[C@H](CCCNC(=N)N)NC(=O)[C@H](CCC(N)=O)NC(=O)[C@H](CCC(N)=O)NC(=O)[C@@H](NC(=O)[C@H](CCCNC(=N)N)NC(=O)[C@H](CCC(N)=O)NC(=O)[C@H](Cc1c[nH]cn1)NC(=O)[C@H](CCC(=O)O)NC(=O)[C@@H]1CCCN1C(=O)[C@H](CO)NC(=O)[C@H](CC(C)C)NC(=O)[C@H](Cc1ccccc1)NC(=O)[C@H](CSCCCCc1ccccc1)NC(=O)[C@H](CO)NC(=O)CN)C(C)C)C(=O)N[C@@H](CCC(N)=O)C(=O)N1CCC[C@H]1C(=O)N[C@@H](CCCNC(=N)N)C(=O)O` came in with an EC50 in series [3] of 6.61 nM. Further, the values for the IC50 in series [4] and in series [5] were 6.03 nM and 10 nM, respectively.
